Measurements pooled from the literature.
Compare with care: the assays were run in different laboratories.
Target: Estrogen receptor (ESR1, Homo sapiens, UniProt P03372)
One construct used (P03372 1-595): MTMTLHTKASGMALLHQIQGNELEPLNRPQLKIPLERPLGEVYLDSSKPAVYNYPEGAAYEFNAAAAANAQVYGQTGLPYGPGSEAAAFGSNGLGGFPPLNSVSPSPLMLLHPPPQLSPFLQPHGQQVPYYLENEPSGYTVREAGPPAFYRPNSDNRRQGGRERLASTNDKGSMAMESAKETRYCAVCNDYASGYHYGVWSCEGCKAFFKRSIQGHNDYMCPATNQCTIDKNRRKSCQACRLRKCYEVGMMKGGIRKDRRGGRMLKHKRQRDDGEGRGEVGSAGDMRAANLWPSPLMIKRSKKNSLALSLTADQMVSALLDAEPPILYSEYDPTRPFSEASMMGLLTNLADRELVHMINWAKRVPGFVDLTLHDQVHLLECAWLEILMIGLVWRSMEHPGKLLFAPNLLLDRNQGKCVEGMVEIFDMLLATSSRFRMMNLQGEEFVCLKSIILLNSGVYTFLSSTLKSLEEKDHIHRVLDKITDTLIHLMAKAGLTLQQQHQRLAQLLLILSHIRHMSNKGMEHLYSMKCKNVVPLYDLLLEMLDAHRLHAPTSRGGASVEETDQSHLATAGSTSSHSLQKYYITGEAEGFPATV

COc1ccc(S(=O)(=O)N2CCCCC2)cc1C
inhibition (ligand displacement; radioligand; 10 µM): < 30%

Clc1cccc(-c2cccc(Cl)c2)c1
Emax (reporter gene; agonist; luciferase): < 20%

C[C@H](C(=O)N[C@H]1COc2ccccc2[C@@H]1S(C)(=O)=O)c1ccc(F)cc1
inhibition (cell-free assay; 10 µM): 7%

COCc1c(-c2cc3cc(C)cc(OC)c3s2)c2c(N)ncnn2c1CN1CCNC(=O)C1
inhibition (ligand displacement; radioligand; 10 µM): 6%

CC(C)N1CCC[C@H]1CNC(=O)c1cn(C2CCCC2)c(=O)c2c1c1ccccc1n2C
inhibition (ligand displacement; radioligand; 10 µM): 15%

O=C(Nc1cccnn1)N1CCN([C@@H]2CCOc3cc(C(F)(F)F)ccc32)CC1
inhibition (cell-free assay; 20 µM): 0%

c1ccc(C(NCCNC(c2ccccc2)c2ccccc2)c2ccccc2)cc1
inhibition (cell-free assay; 10 µM): 63%

Clc1ccc(-c2cc(Cl)ccc2Cl)cc1
Emax (reporter gene; agonist; luciferase): < 20%
